Assay outcomes deposited in PubChem by several laboratories.
TMEM16A inh: blocks the mouse calcium-activated chloride channel TMEM16A. Q8BHY3. HEK293 TMEM16A/YFP iodide influx fluorescence, ionomycin. normalized B-score (activity score, 25-100; higher = stronger inhibition) at 10 µM. hit rate 1.2% among 310,000;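 active means ratio plate-corrected score three or more library SD toward inhibition, starting fluorescence score within five deviations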;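 further: score derived from kinetic fluorescence span divided by baseline fluorescence per well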
m5-HT2A agonist: mouse HTR2A agonism via beta-arrestin recruitment; AID 624169; CHO-K1 mHTR2A beta-arrestin complementation, luminescence; percent of 30 µM serotonin response; P35363; hit rate 0.66% among 360,000; activation, % at 7.6 µM;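 active means activation above a run cutoff, the mean activation of all tested compounds plus 3 SD, cut at about 14% in these data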
MC4R barr agon: human MC4R agonism via beta-arrestin. P32245. U2OS MC4R beta-arrestin complementation, luminescence; percent of melanotan II response, DMSO zero. activation, % at 8.9 µM. hit rate 0.98% among 360,000;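 active means activation above a per-plate cutoff, the mean activation of sample wells on that plate plus 3 SD, cut at about 8% in these data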
beta cell repl: inducers of beta-cell replication in MIN6 cells; proliferation, % at 10 µM; hit rate 0.29% among 330,000; MIN6 cells proliferation, ATPlite luminescence, 48 h; cells starved in 0.2% serum; 100% = growth in 10% serum; AID 2380;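 active means compounds whose signal lies at least 3.5 SD above the mean of all wells on their plate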
ANO1 activ: mouse TMEM16A channel activation, primary screen. Q8BHY3. HEK293 TMEM16A/YFP-H148Q/I152L, iodide quench fluorescence; hits give low values. B-score at 10 µM. hit rate 0.3% among 340,000. AID 623877;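 active means fluorescence-ratio B-score plate-corrected deviation score at least 3 library SD below zero, with starting fluorescence score within 5 deviations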;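 further: channel opened by trigger with iodide after compound preincubation; score built on the fluorescence ratio of max minus min over baseline; more negative score means more quench and so TMEM16A activation or potentiation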
MC4R antag cAMP: antagonists of human melanocortin 4 receptor (MC4R). P32245. MC4R-expressing cells, MTII-stimulated cAMP, LANCE TR-FRET. inhibition, % at 6.5 µM. hit rate 0.48% among 360,000. AID 540295;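 active means inhibition above its plate's cutoff, the mean of tested wells on that plate plus 3 SD, cut at about 29% in these data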
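Test system: U2OS cells stably expressing human melanocortin 4 receptor (MC4R); also added: Melanotan II challenge; compound: 6.5 µM single dose; timing: 30-min compound preincubation, 1-h Melanotan II challenge, 1-h detection, room temperature; signal: Eu-cAMP/anti-cAMP TR-FRET, emission 671 nm; repeats: one well per compound, no replicates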
TMEM16A reconf: TMEM16A (mouse) chloride channel inhibition, re-confirmation | HEK293 TMEM16A/YFP-H148Q, iodide quench fluorescence; ionomycin added to raise cell calcium | shares compounds with TMEM16A inh | hit rate 39% among 2,300 | inhibition, % at 10 µM;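 active means mean duplicate percent inhibition, scaled so buffer wells are 0 and the reference blocker 100, over three buffer SD above buffer mean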
HEK293 Ca mobil: alters calcium mobilization in TMEM16A HEK293 cells, counter-screen; calcium response (% of ionomycin), % at 10 µM; AID 652231; TMEM16A/YFP HEK293, Fluo4 calcium mobilization; shares compounds with TMEM16A inh; hit rate 2% among 2,300;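 active means duplicate-averaged calcium signal over 20% of the ionomycin maximum, relative to buffer baseline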;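 further: each well's signal is peak minus trough fluorescence divided by its pre-addition baseline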
Parental YFP cnt: acts in parental YFP-HEK293 cells lacking TMEM16A, counter-screen. iodide YFP quench, ionomycin. shares compounds with TMEM16A inh. 2,300 tested, under 10 active. YFP ratio F(max-min)/F0 at 10 µM;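 active means yellow fluorescent protein signal ratio exceeding the buffer control mean by over 5 SD of those controls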;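 further: ratio is mean of duplicate wells from kinetic YFP trace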
ClC-1 rat inh: selectivity of TMEM16A inhibitors: inhibition of rat ClC-1 chloride channel | shares compounds with TMEM16A inh | CHO ClC-1-YFP, iodide influx fluorescence quench; iodide control reads 0, buffer control 100 | ratio percent, % at 10 µM | 2,300 tested, under 10 active | AID 652236;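 active means duplicate-mean ratio percent above the mean of iodide-only control wells, which defines zero, plus 5 of their SD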;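 further: higher percent means stronger block of ClC-1 iodide influx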
Target sequence (P35524 whole entry, looked up): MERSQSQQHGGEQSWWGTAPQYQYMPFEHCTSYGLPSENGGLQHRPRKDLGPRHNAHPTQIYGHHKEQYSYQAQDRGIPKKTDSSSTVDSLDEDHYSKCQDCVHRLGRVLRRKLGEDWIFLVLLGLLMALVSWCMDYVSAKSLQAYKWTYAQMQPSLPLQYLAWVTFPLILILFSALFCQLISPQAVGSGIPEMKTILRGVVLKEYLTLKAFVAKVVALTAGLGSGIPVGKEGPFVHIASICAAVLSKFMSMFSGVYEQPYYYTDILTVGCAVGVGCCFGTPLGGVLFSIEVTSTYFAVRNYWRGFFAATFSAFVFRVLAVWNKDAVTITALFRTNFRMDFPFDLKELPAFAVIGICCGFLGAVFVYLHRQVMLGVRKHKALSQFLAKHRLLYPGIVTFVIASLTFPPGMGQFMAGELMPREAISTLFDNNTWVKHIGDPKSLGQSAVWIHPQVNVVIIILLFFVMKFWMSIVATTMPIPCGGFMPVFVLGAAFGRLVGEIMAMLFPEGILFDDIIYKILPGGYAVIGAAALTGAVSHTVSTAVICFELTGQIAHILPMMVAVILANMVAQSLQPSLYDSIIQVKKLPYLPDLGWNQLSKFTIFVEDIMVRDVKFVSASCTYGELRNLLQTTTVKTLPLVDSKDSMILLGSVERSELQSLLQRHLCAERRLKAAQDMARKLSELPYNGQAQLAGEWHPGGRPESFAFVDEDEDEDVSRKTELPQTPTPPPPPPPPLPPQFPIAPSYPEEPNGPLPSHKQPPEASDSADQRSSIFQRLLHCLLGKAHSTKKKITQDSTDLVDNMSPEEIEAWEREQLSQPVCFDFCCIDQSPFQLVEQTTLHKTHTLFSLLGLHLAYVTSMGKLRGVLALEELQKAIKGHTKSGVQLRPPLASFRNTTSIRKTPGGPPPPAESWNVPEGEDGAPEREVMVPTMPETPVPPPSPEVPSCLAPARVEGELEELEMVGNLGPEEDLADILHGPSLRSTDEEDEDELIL
Large screens that a line does not name were inactive (follow-up assays come after a bar, where shown). Sampled rows, rich in hits. Any-hit rate of the full collection: about 3.4%.

O=C(NC1CCN(Cc2ccccc2)CC1)c1cccc(Br)c1	none
O=C(OCc1nc2ccccc2s1)C1CCN(C2=NS(=O)(=O)c3ccccc32)CC1	TMEM16A inh 25 | TMEM16A reconf 16.5% | HEK293 Ca mobil inactive | Parental YFP cnt inactive | ClC-1 rat inh inactive
CC(C)(C)c1ccc(C(=O)NNC(=O)CCc2ccccc2)cc1	none
COc1ccc(S(=O)(=O)N2CCCCCC2)cc1N(C)S(=O)(=O)c1ccc(C)cc1	TMEM16A inh 100 | TMEM16A reconf inactive | HEK293 Ca mobil inactive | Parental YFP cnt inactive | ClC-1 rat inh inactive
COc1ccc(N2CCN(Cc3cc(=O)oc4cc(C)c(Cl)cc34)CC2)cc1	none
CC1C(O)=C(c2ccccc2)P(=O)(Cc2ccccc2)C1C (centres undefined)	none (no result: TMEM16A inh, MC4R barr agon, beta cell repl, ANO1 activ, MC4R antag cAMP)
COc1ccccc1OCC(=O)c1[nH]c(C)c(C(C)=O)c1C	TMEM16A inh 25 | TMEM16A reconf inactive | HEK293 Ca mobil inactive | Parental YFP cnt inactive | ClC-1 rat inh inactive
CN(CC(=O)Nc1cccc(S(=O)(=O)N2CCCC2)c1)CC(=O)Nc1ccc(Cl)c(C(F)(F)F)c1	TMEM16A inh 25 | TMEM16A reconf inactive | HEK293 Ca mobil inactive | Parental YFP cnt inactive | ClC-1 rat inh inactive
CCc1ccc(CNn2cnnc2SCC(=O)NC(C)(C)C)cc1	TMEM16A inh 100 | TMEM16A reconf inactive | HEK293 Ca mobil inactive | Parental YFP cnt inactive | ClC-1 rat inh inactive
CCN(CC)c1ccc(NC(=O)CCCCCN2C(=O)c3ccccc3C2=O)cc1	TMEM16A inh 25 | TMEM16A reconf inactive | HEK293 Ca mobil inactive | Parental YFP cnt inactive | ClC-1 rat inh inactive
Cc1cnc(NC(=O)Cc2ccc(S(=O)(=O)N3CCOCC3)s2)s1	none (no result: TMEM16A inh)
O=C(CN1CCOCC1)Nc1ncc(Cc2ccccc2Cl)s1	none
O=C(c1ccc(F)cc1)N1CCC(c2ccccc2)C1 (centres undefined)	none | TMEM16A reconf inactive | HEK293 Ca mobil inactive | Parental YFP cnt inactive | ClC-1 rat inh inactive
CCN(c1ccccc1)S(=O)(=O)c1cc(C(=O)Nc2ccccc2Cl)ccc1F	none
CC(C)CN1C(=O)c2ccc(C(=O)Nc3ccncc3)cc2C1=O	TMEM16A inh 25 | TMEM16A reconf 27.0% | HEK293 Ca mobil inactive | Parental YFP cnt inactive | ClC-1 rat inh inactive
CCN(CC)C(=O)CSc1nnc(COc2ccccc2)n1CC	TMEM16A inh 25 | TMEM16A reconf inactive | HEK293 Ca mobil inactive | Parental YFP cnt inactive | ClC-1 rat inh inactive
N#Cc1c(C(F)(F)F)cc(-c2ccc(Cl)cc2)[nH]c1=O	TMEM16A inh 100 | TMEM16A reconf 28% | HEK293 Ca mobil inactive | Parental YFP cnt inactive | ClC-1 rat inh inactive
O=S(=O)(NCC(c1ccco1)N1CCc2ccccc2C1)c1ccc(Br)cc1 (centres undefined)	TMEM16A inh 25 | TMEM16A reconf inactive | HEK293 Ca mobil inactive | Parental YFP cnt inactive | ClC-1 rat inh inactive
Nc1ncnc2c1ncn2C1OC(CO)C2OC21 (centres undefined)	none (no result: TMEM16A inh, MC4R barr agon, beta cell repl, ANO1 activ, MC4R antag cAMP)
COc1ccc(CNC(=O)CCSc2nc(-c3ccc4c(c3)OCO4)cc(C(F)(F)F)n2)cc1	none | TMEM16A reconf inactive | HEK293 Ca mobil inactive | Parental YFP cnt inactive | ClC-1 rat inh inactive
O=C(C1CCN(S(=O)(=O)c2cnc[nH]2)CC1)N1CCN(c2ncccn2)CC1	TMEM16A inh 100 | TMEM16A reconf inactive | HEK293 Ca mobil inactive | Parental YFP cnt inactive | ClC-1 rat inh inactive
COc1ccc(/C(O)=C2/C(=O)C(=O)N(CCCN3CCOCC3)C2c2ccc(Cl)cc2)cc1 (centres undefined)	none (no result: TMEM16A inh, beta cell repl, ANO1 activ)
Cc1ccc(O)c(Nc2nc(-c3ccccc3)nc3ccccc23)c1	none
N#CC1=C(N)NC(SCC(=O)c2ccc(Br)cc2)=C(C#N)C12CCCCC2	TMEM16A inh 100 | TMEM16A reconf 53% | HEK293 Ca mobil inactive | Parental YFP cnt inactive | ClC-1 rat inh inactive
O=C1c2ccccc2C(=O)C1c1ccnc2ccccc12	none
Cc1nc(N2CCN(C(=O)c3ccco3)CC2)c(C#N)c2c1CCCC2	none
CC(C)(C)NC(=O)C(c1ccc(O)cc1)N(Cc1ccc2c(c1)OCO2)C(=O)CCl (centres undefined)	none (no result: TMEM16A inh, beta cell repl, ANO1 activ)
CC(=O)Nc1cccc(NC(=O)CSc2ncc(-c3ccc(Cl)cc3)n2Cc2ccco2)c1	TMEM16A inh 100 | TMEM16A reconf 32% | HEK293 Ca mobil inactive | Parental YFP cnt inactive | ClC-1 rat inh inactive
CCNC(=O)c1c(NC(=O)C2COc3ccccc3O2)sc2c1CCCC2 (centres undefined)	none
COc1cc(NS(=O)(=O)c2ccc(NC(=O)CCC(=O)O)cc2)nc(OC)n1	none
Cc1cc(=O)nc2c3ccccc3n(CC(=O)NCCC3=CCCCC3)n12	none
CC(C)Cc1nc(N2CCN(C(=O)c3ccco3)CC2)c(C#N)c2c1CCCC2	TMEM16A inh 25 | TMEM16A reconf inactive | HEK293 Ca mobil inactive | Parental YFP cnt inactive | ClC-1 rat inh inactive
CC(C)Cc1ccc(CN2CCCC(NC(=O)c3ccnn3C)C2)cc1 (centres undefined)	TMEM16A inh 25 | TMEM16A reconf inactive | HEK293 Ca mobil inactive | Parental YFP cnt inactive | ClC-1 rat inh inactive
COc1ccc(-c2cc(C(F)(F)F)nc(SCCC(=O)N3CCCC3)n2)cc1	TMEM16A inh 100 | TMEM16A reconf inactive | HEK293 Ca mobil inactive | Parental YFP cnt inactive | ClC-1 rat inh inactive
Cc1cc(NC(=O)c2ccc(Cl)cc2)c(C)cc1O	none
CCOc1ccc(S(=O)(=O)NCCC(=O)N2CC=C(c3ccccc3)CC2)cc1	none (no result: TMEM16A inh)
CCOc1ccc2nc(N(CCN(C)C)C(=O)/C=C/c3cccs3)sc2c1	none
COc1ccc(N2CCN(C(=O)CSc3nnc(-c4cc5ccccc5cc4O)n3C)CC2)cc1	none
